# FXIa inh: inhibitors of human coagulation factor XIa; purified FXIa, Boc-Glu-Ala-Arg-AMC fluorogenic substrate; inhibition, % at 5 µM; hit rate 0.14% among 220,000; AID 798;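 active means inhibition of at least 40%; inactive means inhibition below 40%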;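 further: fluorescence of freed AMC excited at 355 nm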
# FXIIa inh: factor XIIa (human) inhibition. purified FXIIa, Boc-QGR-AMC fluorogenic substrate, 2 h. inhibition, % at 5 µM. hit rate 0.3% among 220,000; in the data active means inhibition above about 40%
# Wee1 degr inh: blocks degradation of human Wee1 kinase; P30291; HeLa Luc-Wee1K328M stability, luciferase luminescence; 100% = proteasome inhibitor MG132 effect; reporter increase, % at 5 µM; hit rate 1.2% among 220,000;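 active means activation above the mean of all tested compounds plus 3 SD, set per screening run, cut at about 8.8% in these data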;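 further: cells exposed to compound for 20 h before luminescence read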
# Platelet DG rel: modulates dense granule release in human platelets; AID 1663; human platelet-rich plasma, SFLLRN dense granule ATP release, luminescence; inhibition, %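 (compounds screened at 7.5 µM in platelet-rich plasma)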; hit rate 0.22% among 300,000;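 active means mean replicate score, as percent of positive control, at or above 50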
# KLK5 inh: blocks human kallikrein 5 protease activity; recombinant hK5, fluorogenic AMC substrate cleavage; inhibition, % at 5 µM; hit rate 0.59% among 210,000; AID 873;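 active means inhibition of 40% or more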
# Target sequence (Q9Y337 67-293 limits assumed): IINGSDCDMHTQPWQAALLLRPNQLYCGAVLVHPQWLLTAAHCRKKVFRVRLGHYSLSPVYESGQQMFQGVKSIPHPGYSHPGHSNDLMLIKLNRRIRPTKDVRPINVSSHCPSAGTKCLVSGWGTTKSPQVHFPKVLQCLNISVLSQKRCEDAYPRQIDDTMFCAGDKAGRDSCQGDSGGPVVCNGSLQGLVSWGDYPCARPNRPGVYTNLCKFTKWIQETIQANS
# Thrombin inh: inhibitors of human thrombin; alpha-thrombin, Boc-VPR-AMC fluorogenic substrate cleavage; hit rate 0.26% among 220,000; P00734; inhibition, % at 5 µM; AID 1046;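 active means inhibition at or above 40%; inactive means inhibition below 40%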
#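 Assay system: human alpha-thrombin enzyme. Reagent: Boc-VPR-AMC substrate, 15 µM final. Compound dosing: one concentration per compound, 5 µM, with 0.2% DMSO. Incubation: room-temperature reaction. Technique: AMC fluorescence, 355/460 nm. Measure: % inhibition relative to enzyme controls and enzyme-free blanks.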
# A number is an active result; i = inactive; nt = no result given. Rows were chosen to be rich in hits. Some 1.8% of all compounds tested hit in one or more screens of this group.
SMILES,FXIa inh,FXIIa inh,Wee1 degr inh,Platelet DG rel,KLK5 inh,Thrombin inh
O=C(Nc1cccc(F)c1)C1CC(=O)N(c2ccc(Cl)cc2)C1 (stereo not drawn),i,i,i,i,i,i
O=C(NC(=S)NC1CCSC1=O)c1ccccc1Cl (stereo not drawn),i,i,i,i,i,i
O=C(COC(=O)/C=C/c1ccco1)NCc1ccc2c(c1)OCO2,i,i,i,i,i,i
CCOc1ccccc1-n1nnnc1SCC(=O)O,i,i,i,i,i,i
O=C1NC(c2ccc3c(c2)OCO3)Nc2ccccc21 (stereo not drawn),i,i,11,i,i,i
O=C1C=C(O)c2c(O)cccc2C1=O,i,i,nt,nt,i,55
CC(=O)NC1CCC(C(=O)O)(c2ccccc2)C1 (stereo not drawn),i,i,9.3,i,i,i
CC(C)(C)C(=O)NC1CCN(CC(=O)Nc2ccc3c(c2)OCO3)CC1,nt,nt,nt,i,nt,nt
FC(F)(F)c1cc(N2CCN(Cc3ccccc3)CC2)c2ccccc2n1,i,i,10,i,i,i
Nc1c(C2=NCCO2)nnn1Cc1ccccc1,i,i,9.2,i,i,i
Nc1c(-c2ccccc2)cnn1-c1ccc(C(=O)O)cc1,i,i,i,i,i,i
N#C/C(=N\O)c1nc2ccccc2s1,i,i,i,i,43,i
CC1CCC(NC(=O)c2cccc(S(=O)(=O)N3CCN(c4ccc(F)cc4)CC3)c2)CC1 (stereo not drawn),nt,nt,nt,i,nt,nt
COc1ccc(NS(=O)(=O)c2ccc(N3CCCC3)c(NC(=S)Nc3ccc(SC(F)F)cc3)c2)cc1,i,i,9.3,i,i,i
CN(C)CCC(c1ccccc1)c1ccccn1 (stereo not drawn),i,i,15.5,i,i,i
CCN1CCCc2cc(CN(CCN3CCOCC3)C(=S)Nc3ccc(OC)c(Cl)c3)ccc21,i,i,10,i,i,i
Cc1ccc(C(=O)N2CCCCC2)cc1S(=O)(=O)N1CCCCCC1,nt,nt,nt,i,nt,nt
Clc1ccccc1C1Nc2cccc3cccc(c23)N1,nt,nt,nt,i,nt,nt
Cc1ccccc1OCc1nc(-c2ccccc2)no1,i,i,11.3,i,i,i
Cc1ccc(S(=O)(=O)N2CCCC2C(=O)O)cc1 (stereo not drawn),i,i,i,83,i,i
CN(Cc1ccco1)C(=O)C1CCCN(c2ncnc3c2nc2n3CCCCC2)C1 (stereo not drawn),nt,nt,nt,i,nt,nt
O=C(N/N=C/c1cccc(OC(=O)N2CCOCC2)c1)c1cccs1,i,i,9.1,i,i,i
CC(=O)c1ccc(O)c(CSC2=NCCS2)c1,i,i,i,i,i,67
Cc1cc(=O)oc(C)c1C(=O)NCCNC(=O)c1c(C)cc(=O)oc1C,i,i,i,85,i,i
COc1ccccc1/C=N/Nc1nccnc1Cl,i,i,i,68,i,i
SMILES,FXIa inh,FXIIa inh,Wee1 degr inh,Platelet DG rel,KLK5 inh,Thrombin inh
CCOCCCNC(=O)/C(C#N)=C/c1cc(C)c(O)c(C)c1,i,i,8.9,i,i,i
O=C(N/N=C/c1ccc(Cl)c([N+](=O)[O-])c1)c1cc(-c2ccc3c4c(cccc24)CC3)n[nH]1,i,i,i,52.2,i,i
Cn1c(=O)c2c(nc(N3CCN(Cc4ccccc4)CC3)n2CCCc2ccccc2)n(C)c1=O,i,i,10,i,i,i
CCN(CC)CCCNCC(=O)Nc1ccc2c(c1)CCC2,i,i,i,i,i,i
CCc1nnc(NC(=O)CCC(=O)N2CCN(Cc3ccc(C)cc3C)CC2)s1,nt,nt,nt,i,nt,nt
N#Cc1c(N)nc2c3c(sc(=N)c2c1N)NC(=O)CC3c1c(F)cccc1Cl (stereo not drawn),i,i,i,i,68,i
O=[N+]([O-])c1cccc(CSC2=NCCN2S(=O)(=O)c2ccccc2)c1,nt,nt,nt,i,nt,nt
COC(=O)C1=C(C)NC2=C(C(=O)CC(C)(C)C2)C1c1cnn(C)c1C (stereo not drawn),i,i,i,i,i,i
Cc1sc2c(c1C)C(=O)NC(c1cccc(O)c1)N2 (stereo not drawn),40,i,i,i,i,i
COc1cc(CNCc2ccccn2)ccc1OCc1ccccc1Cl,i,i,i,i,i,i
Cc1ccc2c(c1)CC1(CN2C)C(=O)OC2(CCCCC2)OC1=O,i,i,i,i,i,61
C=CCc1cc(/C=C/c2nc(O)c([N+](=O)[O-])c(=O)[nH]2)cc(OC)c1O,i,i,9.0,i,i,i
Clc1cccc(CN2CCCCCCC2)c1Cl,i,i,i,i,i,i
O=C(Cn1nnc(-c2ccc(N3CCOCC3)cc2)n1)N1CCOCC1,i,i,i,i,i,i
O=C(C1CCC(CNS(=O)(=O)c2ccccc2)CC1)N1CCCCC1 (stereo not drawn),nt,nt,nt,i,nt,nt
CC(C)NC(=O)NC(=O)COC(=O)c1cccc(S(=O)(=O)N2CCCCC2)c1,i,i,i,i,i,i
CC(=O)Nc1cccc(C(=O)Nc2cccnc2)c1,i,i,i,i,i,i
O=c1c2ccccc2nnn1CSc1nnc(COc2ccc(Cl)cc2)n1Cc1ccco1,i,i,i,i,48,i
CC(=O)O[C@]1(C(C)=O)CC[C@H]2[C@@H]3C=C(Cl)C4=CC(=O)[C@@H]5C[C@@H]5[C@]4(C)[C@H]3CC[C@@]21C,nt,nt,nt,i,nt,nt
O=C(CCl)c1ccc2[nH]c(=O)oc2c1,i,i,i,i,i,i
Oc1cccc(-c2nc3ccc4ccccc4c3c3c2CCC3)c1,i,i,9.1,i,i,i
CCOc1ccccc1NC(=O)CN1C(=O)COc2ccccc21,nt,nt,nt,i,nt,nt
O=C(Cn1nnc(-c2cccc(C(F)(F)F)c2)n1)N1CCOCC1,i,i,i,i,51,i
Cn1c(=O)[nH]c(=O)c2c1nc(CN1CCN(Cc3ccccc3)CC1)n2CC(N)=O,i,i,i,i,i,i
COc1c(O)ccc(C2NC(=O)NC(C)=C2C(=O)Nc2ccccc2C)c1[N+](=O)[O-] (stereo not drawn),i,i,i,i,nt,i
SMILES,FXIa inh,FXIIa inh,Wee1 degr inh,Platelet DG rel,KLK5 inh,Thrombin inh
Cc1sc(NC(=O)CN2CCCC2)nc1-c1ccc2c(c1)CCN2C(=O)c1cccc(F)c1,nt,nt,nt,i,nt,nt
Cc1cccc(N2CCN(C(=O)CCC(=O)N3CC(C)Oc4ccccc43)CC2)c1C (stereo not drawn),nt,nt,nt,i,nt,nt
CC(C)(C)OC(=O)N1CCC2(CC1)Oc1ccc(F)cc1C(=O)C21CC(c2ccc(Cl)cc2)=NO1 (stereo not drawn),nt,nt,nt,i,nt,nt
O=C(CNC(=O)c1ccco1)NCC(=O)OCc1cccc(Cl)c1,i,i,i,i,i,i
CC1(C)CC(=O)C(CC(=O)NC2CCCc3ccccc32)C(=O)C1 (stereo not drawn),i,i,i,i,i,i
O=S1(=O)CC(O)C(N2CCCCC2)C1 (stereo not drawn),i,i,i,i,i,i
Cc1nc(-c2cnn(-c3ccccc3)c2)c2cc(C)oc2n1,i,i,i,i,i,66.9
CCc1ccc(-n2cnc3cc(C(=O)NCC(OC)OC)ccc32)cc1,nt,nt,nt,i,nt,nt
CC(C)(C)OC(=O)NCCC(=O)N/N=C/c1cccc2nccnc12,i,i,9.3,nt,i,i
Cc1cc(C)c2c(CN3CCN(Cc4ccc5c(c4)OCO5)CC3)cc(=O)oc2c1C,i,i,i,i,i,i

# From PubChem
